Measurements as given in ChEMBL document CHEMBL2429831, “Synthesis, antitubercular and anticancer activity of new Baylis-Hillman adduct-derived N-cinnamyl-substituted isatin derivatives” (Med Chem Res, 2013).
Converted amounts (≈) assume the structure as drawn. The source made the active and inactive calls. No cut-off for these calls is given here.

Columns and labels:
[1] = system: Mycobacterium tuberculosis; experiment: Antitubercular activity against Mycobacterium tuberculosis H37Rv ATCC 27294 assessed as growth inhibition after 28 days by agar dilution method; type: functional; details: H37Rv ATCC 27294, 672 h
Outline: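 Agar dilution in Middlebrook 7H11 with 10 % OADC, duplicate plates; compounds dissolved in DMSO and diluted twofold to give ten serial dilutions. Inoculum grown on 7H11/OADC slants, adjusted to 1 mg/mL wet weight in 0.05 % Tween 80 saline, diluted 10−2 (~10^7 cfu/mL); 5 μL spotted. Incubated at 37 °C, read at 28 days; MIC = lowest concentration completely inhibiting growth.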

COLO 205 = experiment: Cytotoxicity against human COLO205 cells assessed as cell viability at 0.0000001 to 1 mM after 16 hrs by MTT assay; type: functional, cell-based
Outline: (§1)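 Cells seeded and incubated overnight at 37 °C in a CO2 incubator, then exposed to 1 mM, 100 μM, 100 nM and 100 pM (final) for 16 h at 37 °C, 5 % CO2. Medium removed, MTT (1 mg/mL in medium) added for 5 h, formazan dissolved in DMSO, absorbance read at 570 nm. Viability relative to 0.1 % DMSO solvent control (100 %). Triplicates, means.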

CHO = experiment: Cytotoxicity against CHO cells assessed as cell viability at 0.0000001 to 1 mM after 16 hrs by MTT assay; type: cell-based, Cricetulus griseus; details: chinese hamster; outline: as §1
C6 = experiment: Cytotoxicity against rat C6 cells assessed as cell viability at 0.0000001 to 1 mM after 16 hrs by MTT assay; type: functional; outline: as §1
SUP-T1 = experiment: Cytotoxicity against human SupT1 cells assessed as cell viability at 0.0000001 to 1 mM after 16 hrs by MTT assay; type: functional; outline: as §1

Row | SMILES | MIC [1] [µg/mL] | Activity (COLO 205) | Activity (CHO) | Activity (C6) | Activity (SUP-T1)
1 | COC(=O)/C(=C/c1ccc(Br)cc1)CN1C(=O)C(=O)c2cc(F)ccc21 | 6.25 (≈ 14.9 µM) | Active | Toxic | Active | Active
2 | COC(=O)/C(=C/c1ccccc1)CN1C(=O)C(=O)c2cc(Br)ccc21 | 12.5 (≈ 31.2 µM) | Active | Toxic | Active | Active
3 | COC(=O)/C(=C/c1ccccc1)CN1C(=O)C(=O)c2ccccc21 | 25 (≈ 77.8 µM) | Active | Toxic | Active | Active
4 | NC(=O)c1cnccn1 [PYRAZINAMIDE] | 50.8 (≈ 412 µM) | – | – | – | –
5 | COC(=O)/C(=C/c1ccc([N+](=O)[O-])cc1)CN1C(=O)C(=O)c2cc(F)ccc21 | 1.56 (≈ 4.06 µM) | Active | Toxic | Active | Active
6 | COC(=O)/C(=C/c1ccccc1)CN1C(=O)C(=O)c2cc(Cl)ccc21 | 12.5 (≈ 35.1 µM) | Active | Toxic | Active | Active
7 | COC(=O)/C(=C/c1ccc(Br)cc1)CN1C(=O)C(=O)c2ccccc21 | 25 (≈ 62.5 µM) | Active | Toxic | Active | Active
8 | COC(=O)/C(=C/c1ccccc1)CN1C(=O)C(=O)c2cc(F)ccc21 | 12.5 (≈ 36.8 µM) | Active | Toxic | Active | Active
9 | COC(=O)/C(=C/c1ccc([N+](=O)[O-])cc1)CN1C(=O)C(=O)c2ccccc21 | 6.25 (≈ 17.1 µM) | Active | Toxic | Active | Active
10 | COC(=O)/C(=C/c1ccc(Br)cc1)CN1C(=O)C(=O)c2cc(Cl)ccc21 | 6.25 (≈ 14.4 µM) | Active | Toxic | Active | Active
11 | COC(=O)/C(=C/c1ccc([N+](=O)[O-])cc1)CN1C(=O)C(=O)c2cc(Cl)ccc21 | 1.56 (≈ 3.89 µM) | Active | Toxic | Active | Active
12 | COC(=O)/C(=C/c1ccc(Br)cc1)CN1C(=O)C(=O)c2cc(Br)ccc21 | 12.5 (≈ 26.1 µM) | Active | Toxic | Active | Active
13 | CO[C@H]1/C=C/O[C@@]2(C)Oc3c(C)c(O)c4c(O)c(c(/C=N/N5CCN(C)CC5)c(O)c4c3C2=O)NC(=O)/C(C)=C\C=C\[C@H](C)[C@H](O)[C@@H](C)[C@@H](O)[C@@H](C)[C@H](OC(C)=O)[C@@H]1C [RIFAMPIN] | 0.1 (≈ 0.122 µM) | – | – | – | –
14 | CC[C@@H](CO)NCCN[C@@H](CC)CO [ETHAMBUTOL] | 7.64 (≈ 37.4 µM) | – | – | – | –
15 | COC(=O)/C(=C/c1ccc([N+](=O)[O-])cc1)CN1C(=O)C(=O)c2cc(Br)ccc21 | 1.56 (≈ 3.5 µM) | Active | Non-toxic | <20% | <20%
16 | NNC(=O)c1ccncc1 [ISONIAZID] | 0.36 (≈ 2.63 µM) | – | – | – | –
